This is an account of results in PubChem BioAssay AID651708 (Sanford-Burnham Center for Chemical Genomics, 2012).

Where “and” joins values, the source holds several entries; their conditions need not be identical. Identical values can stand only once. Calls of active or inactive are those of the source.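 Rule for the calls: active = compound with IC50 above 30 µM at both the APJ and CCR6 off-target receptors, and at most 10 µM at CXCR6; inactive = the rest.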 Some results are limits rather than exact numbers.

What all share (experiment): GPCR panel antagonist activity incl. apelin receptor – cell-based, CHO-K1 PathHunter beta-arrestin, luminescence, set 3, selectivity assay for CXCR6 antagonist project, profiling panel (AID 651708)
For experiment [1], the target named is Apelin receptor (Homo sapiens) (UniProt P35414). The following applies: antagonist mode, APJ. The essentials: (§1)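 Material – CHO-K1 PathHunter β-arrestin cell lines for APJ, CCR6 or CXCR6 · Probe or stimulus – APJ 10 nM Apelin-13, CCR6 14 nM CCL20, CXCR6 CXCL16 · Measured by – β-arrestin recruitment luminescence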
Experiment [2] addresses C-C chemokine receptor type 6 (Homo sapiens) (UniProt P51684). As to conditions: antagonist mode. The method in brief: as §1
Experiment [3] has as its target C-X-C chemokine receptor type 6 (Homo sapiens) (UniProt O00574). The following applies: antagonist mode. The method in brief:
as §1

C-X-C chemokine receptor type 6 (Homo sapiens), sequence (O00574 whole entry, looked up): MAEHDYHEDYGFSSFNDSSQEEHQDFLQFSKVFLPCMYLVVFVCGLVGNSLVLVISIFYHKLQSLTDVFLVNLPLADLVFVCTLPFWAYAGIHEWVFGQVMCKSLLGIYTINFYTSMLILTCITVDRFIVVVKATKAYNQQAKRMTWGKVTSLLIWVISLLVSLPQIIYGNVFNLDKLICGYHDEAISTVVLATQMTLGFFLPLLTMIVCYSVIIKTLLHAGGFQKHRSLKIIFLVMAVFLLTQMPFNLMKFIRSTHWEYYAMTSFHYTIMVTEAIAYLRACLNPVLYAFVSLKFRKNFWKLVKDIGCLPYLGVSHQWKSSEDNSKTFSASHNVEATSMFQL
Apelin receptor (Homo sapiens), sequence (P35414 whole entry, looked up): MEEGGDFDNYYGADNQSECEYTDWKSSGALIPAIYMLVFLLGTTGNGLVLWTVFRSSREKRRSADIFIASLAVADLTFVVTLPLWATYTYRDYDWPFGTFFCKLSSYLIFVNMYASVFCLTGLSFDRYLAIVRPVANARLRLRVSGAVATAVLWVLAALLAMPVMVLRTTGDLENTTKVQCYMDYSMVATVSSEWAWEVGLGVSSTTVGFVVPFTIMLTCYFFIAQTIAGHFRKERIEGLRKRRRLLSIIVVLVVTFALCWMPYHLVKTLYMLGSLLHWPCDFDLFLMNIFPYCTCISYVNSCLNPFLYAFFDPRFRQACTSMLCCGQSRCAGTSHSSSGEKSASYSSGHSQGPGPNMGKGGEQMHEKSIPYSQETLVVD
C-C chemokine receptor type 6 (Homo sapiens), sequence (P51684 whole entry, looked up): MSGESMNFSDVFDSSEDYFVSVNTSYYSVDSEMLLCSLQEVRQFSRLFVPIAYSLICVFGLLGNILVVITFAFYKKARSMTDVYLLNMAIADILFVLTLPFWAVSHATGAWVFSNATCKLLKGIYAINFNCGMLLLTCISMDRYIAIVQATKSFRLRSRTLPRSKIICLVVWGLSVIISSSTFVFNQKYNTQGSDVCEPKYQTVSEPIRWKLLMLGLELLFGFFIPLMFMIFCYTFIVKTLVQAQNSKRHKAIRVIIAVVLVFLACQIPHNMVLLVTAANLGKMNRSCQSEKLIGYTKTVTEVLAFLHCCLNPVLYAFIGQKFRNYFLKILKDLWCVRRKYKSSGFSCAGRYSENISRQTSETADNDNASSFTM

As a reminder, the IC50 is the concentration that gives 50% inhibition. `COc1ccc(C(=O)NC2CC3CCCC(C2)N3CC(=O)Nc2ccccc2)cc1OC` (centres undefined): the IC50 in experiment [1] (mean of runs) is > 79 µM (inactive); in experiment [1] (run 1) it was above 79 µM; in experiment [1] (run 2) it was above 79 µM; in experiment [2] (CCR6, mean of runs) it was > 79 µM (inactive); in experiment [2] (CCR6, run 1), above 79 µM; in experiment [2] (CCR6, run 2) it was above 79 µM. Besides, the IC50 in experiment [3] (CXCR6, mean of runs) was > 79 µM (inactive); in experiment [3] (CXCR6, run 1) it was above 79 µM; in experiment [3] (CXCR6, run 2), above 79 µM.

For the compound `COc1ccc(NC(=O)CN2C3CCCC2CC(NC(=O)c2cccc(OC)c2)C3)cc1` (centres undefined), the IC50 is > 79 µM (inactive) in experiment [1] (mean of runs); above 79 µM in experiment [1] (run 1); above 79 µM in experiment [1] (run 2); > 79 µM (inactive) in experiment [2] (CCR6, mean of runs); above 79 µM in experiment [2] (CCR6, run 1); above 79 µM in experiment [2] (CCR6, run 2). The IC50 was > 79 µM (inactive) in experiment [3] (CXCR6, mean of runs); above 79 µM in experiment [3] (CXCR6, run 1); above 79 µM in experiment [3] (CXCR6, run 2).

`Cc1ccc(NC(=O)CN2C3CCCC2CC(NC(=O)c2ccc4c(c2)OCO4)C3)cc1` (centres undefined): the IC50 in experiment [1] (run 1) was above 79 µM; in experiment [1] (run 2), 28.6 µM; in experiment [2] (CCR6, mean of runs) it was > 79 µM (inactive); in experiment [2] (CCR6, run 1), above 79 µM; in experiment [2] (CCR6, run 2) it was above 79 µM; in experiment [3] (CXCR6, mean of runs), > 79 µM (inactive). The IC50 in experiment [3] (CXCR6, run 1) was above 79 µM; in experiment [3] (CXCR6, run 2), above 79 µM.

Consider `COc1cc(C(=O)NC2CC3CCCC(C2)N3CC(=O)Nc2ccc(F)cc2)cc(OC)c1OC` (centres undefined), for which the IC50 in experiment [1] (mean of runs) was > 79 µM (inactive); in experiment [1] (run 1), above 79 µM; in experiment [1] (run 2), above 79 µM; in experiment [2] (CCR6, mean of runs) it was > 79 µM (inactive); in experiment [2] (CCR6, run 1), above 79 µM; in experiment [2] (CCR6, run 2) it was above 79 µM. Further, the IC50 in experiment [3] (CXCR6, mean of runs) is 3.51 µM; in experiment [3] (CXCR6, run 1), 3.08 µM; in experiment [3] (CXCR6, run 2), 3.95 µM.

Regarding `COc1ccc(C(=O)NC2CC3CCCC(C2)N3CC(=O)Nc2ccc(F)cc2)cc1OC` (centres undefined), the IC50 is > 79 µM (inactive) in experiment [1] (mean of runs); above 79 µM in experiment [1] (run 1); above 79 µM in experiment [1] (run 2); > 79 µM (inactive) in experiment [2] (CCR6, mean of runs); above 79 µM in experiment [2] (CCR6, run 1); above 79 µM in experiment [2] (CCR6, run 2). The IC50 in experiment [3] (CXCR6, mean of runs) is > 79 µM (inactive); in experiment [3] (CXCR6, run 1), above 79 µM; in experiment [3] (CXCR6, run 2), above 79 µM.

On to `COc1cccc(C(=O)NC2CC3CCCC(C2)N3CC(=O)Nc2ccc(F)cc2)c1` (centres undefined), for which the IC50 was > 79 µM (inactive) in experiment [1] (mean of runs); above 79 µM in experiment [1] (run 1); above 79 µM in experiment [1] (run 2); > 79 µM (inactive) in experiment [2] (CCR6, mean of runs); above 79 µM in experiment [2] (CCR6, run 1); above 79 µM in experiment [2] (CCR6, run 2). Further, the IC50 in experiment [3] (CXCR6, mean of runs) is > 79 µM (inactive); in experiment [3] (CXCR6, run 1) it was above 79 µM; in experiment [3] (CXCR6, run 2) it was above 79 µM.

For `COc1ccc(C(=O)NC2CC3CCCC(C2)N3CC(=O)Nc2ccc(C)cc2)cc1` (centres undefined), the IC50 in experiment [1] (mean of runs) is > 79 µM (inactive); in experiment [1] (run 1) it was above 79 µM; in experiment [1] (run 2) it was above 79 µM; in experiment [2] (CCR6, mean of runs), > 79 µM (inactive); in experiment [2] (CCR6, run 1), above 79 µM; in experiment [2] (CCR6, run 2) it was above 79 µM. The IC50 was > 79 µM (inactive) in experiment [3] (CXCR6, mean of runs); above 79 µM in experiment [3] (CXCR6, run 1); above 79 µM in experiment [3] (CXCR6, run 2).

Regarding `COc1ccc(NC(=O)CN2C3CCCC2CC(NC(=O)c2ccc4c(c2)OCO4)C3)cc1` (centres undefined), the IC50 in experiment [1] (mean of runs) was > 79 µM (inactive); in experiment [1] (run 1), above 79 µM; in experiment [1] (run 2) it was above 79 µM; in experiment [2] (CCR6, mean of runs), > 79 µM (inactive); in experiment [2] (CCR6, run 1), above 79 µM; in experiment [2] (CCR6, run 2) it was above 79 µM. Further, the IC50 was > 79 µM (inactive) in experiment [3] (CXCR6, mean of runs); above 79 µM in experiment [3] (CXCR6, run 1); above 79 µM in experiment [3] (CXCR6, run 2).

As to `COc1cc(OC)cc(C(=O)NC2CC3CCCC(C2)N3CC(=O)Nc2ccc(Cl)cc2)c1` (centres undefined), the IC50 in experiment [1] (mean of runs) was > 79 µM (inactive); in experiment [1] (run 1) it was above 79 µM; in experiment [1] (run 2), above 79 µM; in experiment [2] (CCR6, mean of runs) it was > 79 µM (inactive); in experiment [2] (CCR6, run 1) it was above 79 µM; in experiment [2] (CCR6, run 2) it was above 79 µM. In addition, the IC50 in experiment [3] (CXCR6, mean of runs) is > 79 µM (inactive); in experiment [3] (CXCR6, run 1), above 79 µM; in experiment [3] (CXCR6, run 2) it was above 79 µM.

In the case of `COc1cc(C(=O)NC2CC3CCCC(C2)N3CC(=O)Nc2ccccc2)cc(OC)c1OC` (centres undefined), the IC50 in experiment [1] (mean of runs) is > 79 µM (inactive); in experiment [1] (run 1), above 79 µM; in experiment [1] (run 2), above 79 µM; in experiment [2] (CCR6, mean of runs), > 79 µM (inactive); in experiment [2] (CCR6, run 1), above 79 µM; in experiment [2] (CCR6, run 2) it was above 79 µM. Besides, the IC50 in experiment [3] (CXCR6, mean of runs) was 4.78 µM and 4.75 µM; in experiment [3] (CXCR6, run 1), 4.48 µM and 4.08 µM; in experiment [3] (CXCR6, run 2) it was 5.09 µM and 5.43 µM.
